Results reported in ChEMBL document CHEMBL4177542, “A New Combination of a Pleuromutilin Derivative and Doxycycline for Treatment of Multidrug-Resistant Acinetobacter baumannii” (J Med Chem, 2017).
Values after ≈ are worked out from the molar mass of the structure shown.

Columns and labels:
Klebsiella pneumoniae [1] = assay: Growth inhibition of Klebsiella pneumoniae ATCC 8047 after 48 hrs by resazurin dye based microdilution method; format: functional; conditions: ATCC 8047, 48 h
How it was run: (§1)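 Broth microdilution in tryptic soy broth. Mid-log cultures (OD600 0.5) treated with serial dilutions from a DMSO stock (1 mg per 100 μL) for 48 h at 37 °C. Resazurin (stock 0.02%) then added for 1 h at 37 °C. MIC is the lowest concentration staying blue; MBC is blue retained over 4 h (99.9% kill), with CFU plating when needed.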

Pseudomonas aeruginosa [2] = assay: Synergistic antibacterial activity against Pseudomonas aeruginosa ATCC 27853 at 60:1 compound to doxycycline ratio after 48 hrs by resazurin dye based microdilution broth checkerboard method; format: functional; conditions: ATCC 27853, 48 h
How it was run: (§2)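 Checkerboard broth microdilution of drug pairs in tryptic soy broth on mid-log cultures (OD 0.5), 48 h at 37 °C. Growth read by resazurin (pink growth, blue no growth). MBC is blue retained over 4 h, CFU plating where needed. ΣFIC = C_A/MIC_A + C_B/MIC_B, taken at the growth/no-growth interface wells; ΣFIC <0.5 counts as synergy.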

Acinetobacter baumannii [3] = assay: Synergistic antibacterial activity against multidrug-resistant Acinetobacter baumannii ATCC […] at 35:1 compound to doxycycline ratio after 48 hrs by resazurin dye based microdilution broth checkerboard method; format: functional; conditions: ATCC BAA 18002, 48 h
How it was run: (§3)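 Microdilution broth checkerboard of the compound combined with doxycycline, using the resazurin broth method (48 h, 37 °C, blue = no growth). ΣFIC = C_A/MIC_A + C_B/MIC_B, taken at the growth–no growth interface wells; ΣFIC below 0.5 is scored as synergy. MBC for the fixed-ratio combinations read as the 4 h resazurin endpoint.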

Escherichia coli [4] = assay: Synergistic antibacterial activity against Escherichia coli ATCC 10798 at 2:1 compound to doxycycline ratio after 48 hrs by resazurin dye based microdilution broth checkerboard method; format: functional; conditions: ATCC 10798, 48 h; how it was run: as §2
Pseudomonas aeruginosa [5] = assay: Growth inhibition of Pseudomonas aeruginosa ATCC 27853 after 48 hrs by resazurin dye based microdilution method; format: functional; conditions: ATCC 27853, 48 h; how it was run: as §1
[6] = Half life in Sprague-Dawley rat liver microsomes at 500 ng/ml by LC/MS analysis; format: ADME, microsome
How it was run: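 Pooled Sprague-Dawley rat liver microsomes at 1 mg/mL protein in 100 mM phosphate, pH 7.4. Compound at 500 ng/mL final; verapamil as positive control. Pre-equilibrated 5 min at 37 °C, then 1 mM NADPH added. Triplicate samples at 0, 5, 10, 20, 30, 45 and 60 min, quenched in 4 volumes of cold methanol, analysed by LC-MS.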

Acinetobacter baumannii [7] = assay: Potentiation of doxycycline-induced antimicrobial activity against Acinetobacter baumannii ATCC 19606 at 0.78 ug/ml in presence of 0.025 ug/ml doxycycline by microdilution broth checkerboard method; format: functional, ATCC 19606 = CIP 70.34 = JCM 6841
How it was run: (§4)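 A. baumannii ATCC 19606 in a broth microdilution checkerboard with doxycycline, 96 concentration combinations. ΣFIC = C_A/MIC_A + C_B/MIC_B, taken for wells at the growth/no-growth interface; ΣFIC <0.5 counts as synergy.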

[8] = Protein binding in rat plasma at 500 to 5000 ng/ml after 4 hrs by LC/MS analysis; format: ADME, cell-free
How it was run: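 Equilibrium dialysis (MWCO 6000–8000) of Sprague-Dawley rat plasma (lithium heparin) spiked at 500 and 5000 ng/mL, in duplicate, against isotonic phosphate buffer pH 7.4. 4 h at 37 °C, about 100 rpm. Methanol with internal standard, LC-MS. Free fraction = buffer/plasma concentration; reported as % bound. Verapamil as reference.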

Pseudomonas aeruginosa [9] = assay: Growth inhibition of Pseudomonas aeruginosa ATCC 27853 at 2:1 compound to doxycycline ratio after 48 hrs by resazurin dye based microdilution method; format: functional; conditions: ATCC 27853, 48 h; how it was run: as §2
Acinetobacter baumannii [10] = assay: Synergistic antibacterial activity against Acinetobacter baumannii ATCC 19606 infected in C57BL/6 mouse assessed as survival rate at compound to doxycycline ratio of 35:1 at 20 mg/kg, ip administered as single dose measured for 5 days (reference value: <20%); format: functional; conditions: ATCC 19606 = CIP 70.34 = JCM 6841, ip, 120 h
How it was run: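 C57BL/6 mice (n = 5 per group; 4 untreated controls) infected intraperitoneally with A. baumannii ATCC19606 grown at 37 °C and collected by centrifugation, at a dose giving 75% death. Single intraperitoneal dose (2 to 60 mg/kg) given 1 h after infection. Mice monitored for 5 days, with death as the end point; survival rate recorded.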

Pseudomonas aeruginosa [11] = assay: Synergistic bactericidal activity against Pseudomonas aeruginosa ATCC 27853 at 60:1 compound to doxycycline ratio after 48 hrs by resazurin dye based microdilution broth checkerboard method; format: functional; conditions: ATCC 27853, 48 h, read-out: MBC99.9; how it was run: as §2
Acinetobacter baumannii [12] = assay: Potentiation of doxycycline-induced antimicrobial activity against Acinetobacter baumannii ATCC 19606 at 1.56 ug/ml in presence of 0.025 ug/ml doxycycline by microdilution broth checkerboard method; format: functional, ATCC 19606 = CIP 70.34 = JCM 6841; how it was run: as §4
Klebsiella pneumoniae [13] = assay: Synergistic antibacterial activity against Klebsiella pneumoniae ATCC 8047 at 35:1 compound to doxycycline ratio after 48 hrs by resazurin dye based microdilution broth checkerboard method; format: functional; conditions: ATCC 8047, 48 h; how it was run: as §2
Escherichia coli [14] = assay: Synergistic antibacterial activity against Escherichia coli ATCC 10798 at 60:1 compound to doxycycline ratio after 48 hrs by resazurin dye based microdilution broth checkerboard method; format: functional; conditions: ATCC 10798, 48 h; how it was run: as §2
Pseudomonas aeruginosa [15] = assay: Bactericidal activity against Pseudomonas aeruginosa ATCC 27853 after 48 hrs by resazurin dye based microdilution method; format: functional; conditions: ATCC 27853, 48 h, read-out: MBC99.9; how it was run: as §1
Escherichia coli [16] = assay: Synergistic bactericidal activity against Escherichia coli ATCC 10798 at 2:1 compound to doxycycline ratio after 48 hrs by resazurin dye based microdilution broth checkerboard method; format: functional; conditions: ATCC 10798, 48 h, read-out: MBC99.9; how it was run: as §2
Klebsiella pneumoniae [17] = assay: Synergistic antibacterial activity against Klebsiella pneumoniae ATCC 8047 at 2:1 compound to doxycycline ratio after 48 hrs by resazurin dye based microdilution broth checkerboard method; format: functional; conditions: ATCC 8047, 48 h; how it was run: as §3
Acinetobacter baumannii [18] = assay: Potentiation of doxycycline-induced antimicrobial activity against Acinetobacter baumannii ATCC 19606 at 0.40 ug/ml in presence of 0.025 ug/ml doxycycline by microdilution broth checkerboard method; format: functional, ATCC 19606 = CIP 70.34 = JCM 6841; how it was run: as §4
Acinetobacter baumannii [19] = assay: Synergistic bactericidal activity against Acinetobacter baumannii ATCC 19606 at 60:1 compound to doxycycline ratio after 48 hrs by resazurin dye based microdilution broth checkerboard method; format: functional; conditions: ATCC 19606 = CIP 70.34 = JCM 6841, 48 h, read-out: MBC99.9; how it was run: as §2
Pseudomonas aeruginosa [20] = assay: Synergistic bactericidal activity against Pseudomonas aeruginosa ATCC 27853 at 35:1 compound to doxycycline ratio after 48 hrs by resazurin dye based microdilution broth checkerboard method; format: functional; conditions: ATCC 27853, 48 h, read-out: MBC99.9; how it was run: as §2
Acinetobacter baumannii [21] = assay: Synergistic antibacterial activity against Acinetobacter baumannii ATCC 19606 at 35:1 compound to doxycycline ratio after 48 hrs by resazurin dye based microdilution broth checkerboard method; format: functional; conditions: ATCC 19606 = CIP 70.34 = JCM 6841, 48 h; how it was run: as §3
Acinetobacter baumannii [22] = assay: Synergistic antibacterial activity against Acinetobacter baumannii ATCC 19606 at 60:1 compound to doxycycline ratio after 48 hrs by resazurin dye based microdilution broth checkerboard method; format: functional; conditions: ATCC 19606 = CIP 70.34 = JCM 6841, 48 h; how it was run: as §2
Staphylococcus aureus = assay: Bactericidal activity against Staphylococcus aureus ATCC 25923 after 48 hrs by resazurin dye based microdilution method; format: functional; conditions: ATCC 25923, 48 h, read-out: MBC99.9; how it was run: as §1

In the case of `C=C[C@]1(C)C[C@@H](OC(=O)CSC(C)(C)CNC(=O)[C@H](N)C(C)C)[C@]2(C)[C@H](C)CC[C@]3(CC[C@@H](O)[C@H]32)[C@@H](C)[C@@H]1O`, the MIC (Klebsiella pneumoniae [1]) is reported as less than 6.25 mg/L, the MIC (Pseudomonas aeruginosa [2]) is reported as 12.5 mg/L and the MIC (Acinetobacter baumannii [3]) is reported as 1.56 mg/L. For the same compound, the MIC (Escherichia coli [4]) was 0.25 mg/L, the MIC (Pseudomonas aeruginosa [5]) was greater than 25 mg/L and the t1/2 [6] was greater than 1 h. For the same compound, the “fractional inhibitory concentration index (FICI)” value (Acinetobacter baumannii [7]) was 0.25 - 0.37, the PPB [8] was 76.9% and the MIC (Pseudomonas aeruginosa [9]) was 6.25 mg/L. The survival at 20 mg/kg (Acinetobacter baumannii [10]) was 100%, the MBC (Pseudomonas aeruginosa [11]) was 25 mg/L and the “fractional inhibitory concentration index (FICI)” value (Acinetobacter baumannii [12]) was 0.38. It also gave an MIC (Klebsiella pneumoniae [13]) of 0.78 mg/L, an MIC (Escherichia coli [14]) of 0.25 mg/L and an MBC (Pseudomonas aeruginosa [15]) greater than 25 mg/L. For the same compound, the MBC (Escherichia coli [16]) was 1.56 mg/L, the MIC (Klebsiella pneumoniae [17]) was 0.78 mg/L and the “fractional inhibitory concentration index (FICI)” value (Acinetobacter baumannii [18]) was 0.19. The MBC (Acinetobacter baumannii [19]) was 2 mg/L, the MBC (Pseudomonas aeruginosa [20]) was 25 mg/L and the MIC (Acinetobacter baumannii [21]) was 0.4 mg/L. It also gave an MIC (Acinetobacter baumannii [22]) of 0.5 mg/L and an MBC (Staphylococcus aureus) of 25 mg/L (≈ 44.1 µM).
